The list is not random: actives were taken first. Their share in the collection is about 5.9%.
Pf Dd2 growth = blocks growth of Plasmodium falciparum Dd2 parasites; P. falciparum Dd2 growth, SYBR Green, 72 h; hits give low values; activity change, % at 10 µM; 94,000 compounds, 2.3% hits; in the data active = activity change below about -80%; inconclusive = no clear call, values can overlap the other calls
T cruzi growth-1 = T. cruzi proliferation inhibition; T. cruzi beta-gal in NIH3T3, GalScreen luminescence, 90 h; inhibition, % at 8.34 µM; 77,000 compounds, 5.9% hits; AID 624255;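 active = mean inhibition above about 93%, with at least 55% of replicates each passing it, limit read from the data, passing the limit was not always enough; inconclusive = only one of those two conditions holds; inactive = neither condition holds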
KDM4C inh = blocks human GASC-1 (KDM4C) demethylase activity; Q9H3R0; GST-KDM4C 2-372, H3K9me3 peptide, LANCE TR-FRET; inhibition, % at 12.5 µM; 96,000 compounds, 0.15% hits;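 active = mean replicate inhibition above about 25%, with at least 55% of replicates also reaching it, limit read from the data, passing the limit was not always enough; inconclusive = only one of those two conditions met; inactive = neither condition met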
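System: N-terminal GST-fused human GASC-1 (KDM4C) fragment, residues 2-372; amount: enzyme final amount 10 nM; incubation: reaction 30 min RT, detection step 1 h RT; medium: HEPES buffer, pH 7.5, plus ascorbate; technique: LANCE TR-FRET, Eu antibody, ULight-streptavidin, EDTA, ex 340 nm, em 618/671 nm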
IDH1 R132H inh = blocks human IDH1 R132H reductase activity. diaphorase/resazurin fluorescence, 60 min. inhibition, % at 10 µM. 70,000 compounds, 0.18% hits. AID 624101; in the data active = inhibition above about 34%; inconclusive = no clear call, values can overlap the other calls; inactive = below about 11%;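 also: 0% = DMSO and 100% = no enzyme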
Target sequence (O75874 whole entry R132H): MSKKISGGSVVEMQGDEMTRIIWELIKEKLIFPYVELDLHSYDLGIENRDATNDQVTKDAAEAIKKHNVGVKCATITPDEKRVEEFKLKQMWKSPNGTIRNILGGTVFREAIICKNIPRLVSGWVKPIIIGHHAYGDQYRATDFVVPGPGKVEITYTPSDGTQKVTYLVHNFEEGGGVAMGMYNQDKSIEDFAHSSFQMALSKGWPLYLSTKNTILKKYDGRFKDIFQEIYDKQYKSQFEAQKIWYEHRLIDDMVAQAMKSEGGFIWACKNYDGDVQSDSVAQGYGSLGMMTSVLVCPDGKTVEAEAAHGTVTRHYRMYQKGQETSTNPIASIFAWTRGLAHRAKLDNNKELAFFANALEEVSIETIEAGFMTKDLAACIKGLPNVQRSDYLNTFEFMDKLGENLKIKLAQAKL
T cruzi growth-2 = blocks T. cruzi growth in NIH3T3 host cells | shares compounds with T cruzi growth-1 | T. cruzi beta-gal in NIH3T3, GalScreen luminescence, 90 h | inhibition, % at 8.35 µM | 5,600 compounds, 72% hits | AID 651739;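 active = mean replicate inhibition above about 95% and at least 55% of replicates individually reaching it, limit read from the data; inconclusive = only one of the two criteria is met; inactive = neither criterion is met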
T cruzi growth-3 = inhibitors of T. cruzi proliferation. shares compounds with T cruzi growth-1. T. cruzi beta-gal in NIH3T3, GalScreen luminescence, 90 h. 5,600 compounds, 21% hits. inhibition, % at 2.09 µM;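 active = mean inhibition above about 95%, with at least 55% of replicates also reaching it, limit read from the data; inconclusive = meets just one of the two conditions; inactive = meets neither condition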;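 also: plate controls were neutral control median for no effect and positive control median for full effect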
NIH3T3 tox = kills mouse NIH/3T3 fibroblasts; cytotoxicity (signal decrease), % at 8.35 µM; 5,600 compounds, 14% hits; shares compounds with T cruzi growth-1; NIH/3T3 viability, CellTiter-Glo ATP luminescence, 90 h;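 active = mean signal decrease across replicates above about 35% based on untreated-well scatter, with enough replicates individually passing, limit read from the data; inconclusive = no rule stated though some were filed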;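 also: 0% = median of neutral control wells and 100% = median of positive control wells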
3T3 cytotox 2 = NIH/3T3 (mouse) viability loss; inhibition, % at 24.9 µM; shares compounds with T cruzi growth-1; NIH/3T3 viability, CellTiter-Glo ATP luminescence, 90 h; 5,600 compounds, 56% hits;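 active = mean loss of cell viability signal at or above a set limit, and enough replicates individually reaching it; inconclusive = meets only the mean limit or only the replicate share; inactive = meets neither condition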;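 also: 0% = median of neutral control wells and 100% = median of positive control wells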
* hit, by the source's call; ? = inconclusive; . = no result given.

SMILES	Pf Dd2 growth	T cruzi growth-1	KDM4C inh	IDH1 R132H inh	T cruzi growth-2	T cruzi growth-3	NIH3T3 tox	3T3 cytotox 2
C[C@@H]1CN([C@H](C)CO)S(=O)(=O)c2ccc(C#CCC3CCCC3)cc2O[C@H]1CN(C)C	-22	41	-1	-1	.	.	.	.
O=C(CSc1nnnn1-c1ccc(F)cc1F)Nc1ccc2c(c1)OCCO2	.	.	.	0	.	.	.	.
COCC(=O)N1CC2(C1)[C@@H](c1ccccc1)[C@@H](CO)N2C(=O)c1ccccc1	10	.	1	.	.	.	.	.
CCCC#Cc1ccc2c(c1)O[C@H](CN(C)C(=O)C1CCC1)[C@@H](C)CN([C@@H](C)CO)S2(=O)=O	-33	108*	0	.	102*	56	12	39*
O=C(c1cccc(F)c1)N1CCCCN2[C@H](CO)[C@H](c3ccc(-c4ccc(F)cc4)cc3)[C@H]2C1	-38	111*	.	.	102*	85	16	104*
C[C@@H]1CCCCO[C@@H](CN(C)S(=O)(=O)c2ccc(F)cc2)[C@H](C)CN([C@@H](C)CO)C(=O)c2cc(NC(=O)Nc3ccc(F)cc3)ccc2O1	-45	98*	-1	.	105*	51	0	-5
C[C@@H]1CN([C@@H](C)CO)S(=O)(=O)c2ccc(-c3ccncc3)cc2O[C@@H]1CN(C)C(=O)CC1CC1	3	85	2	7	.	.	.	.
C[C@@H]1CN([C@H](C)CO)C(=O)Cc2cc(N(C)C)ccc2O[C@@H]1CN(C)Cc1ccc(Oc2ccccc2)cc1	1	40	1	1	.	.	.	.
Cc1cccc(-c2ccc([C@H]3[C@H](CO)N4CCCCN(Cc5cncnc5)C[C@@H]34)cc2)c1	7	103*	0	.	100*	75	9	11
COc1cccc(-c2ccc([C@@H]3[C@H](CO)N4CCCCN(CC5CCOCC5)C[C@@H]34)cc2)c1	-50	50	.	.	.	.	.	.
COc1ccc(S(=O)(=O)N(C)C[C@H]2Oc3ccc(NC(=O)Cc4cn(C)c5ccccc45)cc3C(=O)N([C@@H](C)CO)C[C@H]2C)cc1	6	99*	1	-6	108*	29	9	61*
O=C(COc1ccccc1)NC(=S)Nc1cc(-c2nc3ccccc3o2)ccc1Cl	.	.	.	1	.	.	.	.
Cc1ccc(OCC(=O)Nc2cccc(-c3nc4cc(Cl)ccc4o3)c2C)c(C)c1	.	.	.	0	.	.	.	.
CN(C)C(=O)c1cccc(-c2ccc([C@@H]3[C@@H](C#N)N(C(=O)C4CCC4)[C@@H]3CO)cc2)c1	31	89	-3	.	.	.	.	.
COc1ccccc1-c1ccc2c(c1)O[C@@H](CN(C)S(=O)(=O)c1ccc(C)cc1)[C@@H](C)CN([C@H](C)CO)S2(=O)=O	-46	126*	1	-2	103*	87	24	37*
CN1c2ccc(-c3ccccc3F)cc2[C@@H]2[C@@H](CCN2S(=O)(=O)c2ccc(F)cc2)[C@@H]1CO	2	?	-1	.	96*	?	45*	46*
C[C@@H]1CCCCO[C@H](CN(C)Cc2ccc3c(c2)OCO3)[C@@H](C)CN([C@@H](C)CO)C(=O)c2cc(NC(=O)NC3CCCCC3)ccc2O1	.	94	1	1	.	.	.	.
CCCC#Cc1ccc([C@H]2[C@@H](C#N)N(C(=O)C3CCCC3)[C@@H]2CO)cc1	-39	103*	-3	.	100*	104*	-6	15
COc1ccc([N+](=O)[O-])cc1NC(=O)CN(c1ccccc1F)S(C)(=O)=O	.	.	.	1	.	.	.	.
COC(=O)c1ccccc1NC(=O)c1c(NC(=O)CN2CCCCCC2)sc2c1CCC2	.	.	.	0	.	.	.	.
CC(C)NC(=O)N(C)C[C@H]1Oc2cc(C#Cc3cccc(F)c3)ccc2S(=O)(=O)N([C@H](C)CO)C[C@@H]1C	-43	4	9	1	.	.	.	.
Cc1ccc(-n2c(C)nnc2SCC(=O)Nc2ccc(Br)cc2F)cc1	.	.	.	0	.	.	.	.
O=C(c1cccc(F)c1)N1CCCCN2[C@@H](CO)[C@H](c3ccc(/C=C/c4ccccc4)cc3)[C@@H]2C1	-12	111*	-1	.	103*	93	45*	103*
CC(C)C#Cc1ccc([C@H]2[C@@H](C#N)N(C(=O)c3ccccn3)[C@H]2CO)cc1	-42	?	1	.	100*	103*	9	12
CCc1cccc(OCC(=O)Nc2cc([N+](=O)[O-])ccc2O)c1	.	.	.	-1	.	.	.	.
SMILES	Pf Dd2 growth	T cruzi growth-1	KDM4C inh	IDH1 R132H inh	T cruzi growth-2	T cruzi growth-3	NIH3T3 tox	3T3 cytotox 2
C[C@H]1CN([C@@H](C)CO)C(=O)Cc2cc(N(C)C)ccc2O[C@@H]1CN(C)Cc1ccc(C(=O)Nc2ccccc2N)cc1	-51	74	2	.	.	.	.	.
C[C@@H]1CCCCO[C@H](CN(C)C(=O)Nc2cccc3ccccc23)[C@H](C)CN([C@@H](C)CO)C(=O)c2cc(NC(=O)c3ccccc3)ccc2O1	-65	101*	-1	0	109*	70	-7	-5
O=C(Nc1cc(F)ccc1F)N1CCCCN2[C@@H](CO)[C@@H](c3ccc(-c4cccnc4)cc3)[C@@H]2C1	-36	82	0	.	.	.	.	.
CCCC#Cc1ccc([C@@H]2[C@@H](CO)N3CCCCN(Cc4ccncc4)C[C@H]23)cc1	-36	109*	4	.	98*	45	35*	67*
C[C@H](CO)N1C[C@H](C)[C@@H](CN(C)Cc2ccccn2)Oc2cc(-c3ccncc3)ccc2S1(=O)=O	-50	109*	2	0	99*	105*	55*	88*
Cc1ccc(-c2noc(CN(C(=O)c3ccccc3-c3ccccc3)C(C)C)n2)cc1	.	.	.	0	.	.	.	.

Source: PubChem BioAssay
